According to ChEMBL document CHEMBL3124867, “Hepatitis C replication inhibitors that target the viral NS4B protein” (J Med Chem, 2014):
Values after ≈ are worked out from the molar mass of the structure shown.

What was measured:
[1] = AUC (0 to infinity) in cynomolgus monkey at 5 mg/kg, po by LC/MS/MS analysis; type: ADME, organism-based, Macaca fascicularis; design: time infinity, dose 5 mg/kg, route oral; conditions: plasma
In short: (§1)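 Oral dose of 5 mg/kg in DMSO/20% HP-β-CD (10:90), with a matching iv group for bioavailability. Plasma concentration–time profiles gave AUC0−∞ and F.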

[2] = Oral bioavailability in beagle dog at 5 mg/kg by LC/MS/MS analysis; type: ADME, organism-based, Canis lupus familiaris; conditions: in vivo; in short: as §1
[3] = Volume of distribution at steady state in cynomolgus monkey at 1 mg/kg, iv by LC/MS/MS analysis; type: ADME, organism-based, Macaca fascicularis; design: dose 1 mg/kg, route intravenous; conditions: in vivo, read-out: Vdss
In short: (§2)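 Intravenous dose of 1 mg/kg in DMSO/20% HP-β-CD (10:90) (n = 4). Clearance, Vdss and t1/2 were derived from the plasma concentration–time profiles.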

[4] = Aqueous solubility in fasted state simulated intestinal fluid at pH 6.5 by LC/UV analysis; type: physicochemical
Cytochrome P450 2C9 = Cytochrome P450 2C9 (Homo sapiens, UniProt P11712); assay: Inhibition of CYP2C9 in human liver microsomes after 10 mins by LC/MS/MS analysis; type: ADME
In short: (§3)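 Cytochrome P450 isozymes 3A4, 1A2, 2C9, 2C19 and 2D6 were tested for inhibition up to 20 μM, with IC50 reported.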

[5] = Half life in beagle dog at 1 mg/kg, iv by LC/MS/MS analysis; type: ADME, organism-based, Canis lupus familiaris; design: dose 1 mg/kg, route intravenous; conditions: in vivo; in short: as §2
Cytochrome P450 2C19 = Cytochrome P450 2C19 (Homo sapiens, UniProt P33261); assay: Inhibition of CYP2C19 in human liver microsomes after 10 mins by LC/MS/MS analysis; type: ADME; in short: as §3
Hepatitis C virus [6] = assay: Antiviral activity against Hepatitis C virus genotype 1a infected in human HuH7 cells after 48 hrs by luciferase reporter gene assay; type: functional, organism-based, Hepacivirus hominis; conditions: subtype 1a, Huh-7, 48 h
[7] = AUC (0 to infinity) in CD-1 mouse at 5 mg/kg, po by LC/MS/MS analysis; type: ADME, organism-based; design: time infinity, dose 5 mg/kg, route oral; conditions: plasma; in short: as §1
[8] = Oral bioavailability in cynomolgus monkey at 5 mg/kg by LC/MS/MS analysis; type: ADME, organism-based, Macaca fascicularis; conditions: in vivo; in short: as §1
[9] = Clearance in CD rat at 1 mg/kg, iv by LC/MS/MS analysis; type: ADME, organism-based; design: dose 1 mg/kg, route intravenous; conditions: in vivo; in short: as §2
[10] = Clearance in CD-1 mouse at 1 mg/kg, iv by LC/MS/MS analysis; type: ADME, organism-based; design: dose 1 mg/kg, route intravenous; conditions: in vivo; in short: as §2
[11] = Half life in cynomolgus monkey at 1 mg/kg, iv by LC/MS/MS analysis; type: ADME, organism-based, Macaca fascicularis; design: dose 1 mg/kg, route intravenous; conditions: in vivo; in short: as §2
Cytochrome P450 3A4 = Cytochrome P450 3A4 (Homo sapiens, UniProt P08684); assay: Inhibition of CYP3A4 in human liver microsomes after 7 mins by LC/MS/MS analysis; type: ADME; in short: as §3
Cytochrome P450 1A2 = target: T1, Cytochrome P450 1A2 (Homo sapiens, UniProt P05177); assay: Inhibition of CYP1A2 in human liver microsomes after 10 mins by LC/MS/MS analysis; type: ADME; in short: as §3
T1 sequence (P05177 whole entry): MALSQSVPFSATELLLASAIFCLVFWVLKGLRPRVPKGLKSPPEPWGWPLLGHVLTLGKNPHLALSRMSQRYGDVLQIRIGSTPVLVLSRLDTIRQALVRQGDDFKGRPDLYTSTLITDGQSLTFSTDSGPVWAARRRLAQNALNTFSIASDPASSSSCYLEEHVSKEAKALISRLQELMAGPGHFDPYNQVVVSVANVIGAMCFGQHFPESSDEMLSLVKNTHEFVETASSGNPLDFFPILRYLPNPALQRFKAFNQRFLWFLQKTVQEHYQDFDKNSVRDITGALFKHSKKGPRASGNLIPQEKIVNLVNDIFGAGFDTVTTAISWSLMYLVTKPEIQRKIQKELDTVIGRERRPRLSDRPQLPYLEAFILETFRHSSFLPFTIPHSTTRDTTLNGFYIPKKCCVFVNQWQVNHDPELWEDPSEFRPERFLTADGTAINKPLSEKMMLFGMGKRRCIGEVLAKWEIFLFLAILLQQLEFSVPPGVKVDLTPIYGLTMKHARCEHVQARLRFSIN

[12] = Plasma protein binding in CD rat at 5 uM after 4 hrs by rapid equilibrium dialysis method; type: ADME, cell-free; conditions: read-out: PPB (converted)
[13] = Plasma protein binding in cynomolgus monkey at 5 uM after 4 hrs by rapid equilibrium dialysis method; type: ADME, cell-free, Macaca fascicularis; conditions: read-out: PPB (converted)
[14] = Volume of distribution at steady state in beagle dog at 1 mg/kg, iv by LC/MS/MS analysis; type: ADME, organism-based, Canis lupus familiaris; design: dose 1 mg/kg, route intravenous; conditions: in vivo, read-out: Vdss; in short: as §2
Cytochrome P450 2D6 = Cytochrome P450 2D6 (Homo sapiens, UniProt P10635); assay: Inhibition of CYP2D6 in human liver microsomes after 10 mins by LC/MS/MS analysis; type: ADME; in short: as §3
[15] = Clearance in beagle dog at 1 mg/kg, iv by LC/MS/MS analysis; type: ADME, organism-based, Canis lupus familiaris; design: dose 1 mg/kg, route intravenous; conditions: in vivo; in short: as §2
[16] = AUC (0 to infinity) in CD rat at 5 mg/kg, po by LC/MS/MS analysis; type: ADME, organism-based; design: time infinity, dose 5 mg/kg, route oral; conditions: plasma; in short: as §1
[17] = Plasma protein binding in human at 5 uM after 4 hrs by rapid equilibrium dialysis method; type: ADME, cell-free; conditions: read-out: PPB (converted)
[18] = Volume of distribution at steady state in CD rat at 1 mg/kg, iv by LC/MS/MS analysis; type: ADME, organism-based; design: dose 1 mg/kg, route intravenous; conditions: in vivo, read-out: Vdss; in short: as §2
[19] = Oral bioavailability in CD rat at 5 mg/kg by LC/MS/MS analysis; type: ADME, organism-based; conditions: in vivo; in short: as §1
[20] = Displacement of [3H]-3-(1-(3-chloro-6-isopropyl-8-(trifluoromethyl)imidazo[1,2-a]pyridine-2-carbonyl)piperidin-4-yl)oxazolidin-2-one from HCV genotype 1b C-terminal His-tagged NS4B (1 to 261 aa) expressed in baculovirus infected SF9 cells after overnight incubation; design: species or system Hepatitis C virus subtype 1b
[21] = Plasma protein binding in CD-1 mouse at 5 uM after 4 hrs by rapid equilibrium dialysis method; type: ADME, cell-free; conditions: read-out: PPB (converted)
[22] = Half life in CD rat at 1 mg/kg, iv by LC/MS/MS analysis; type: ADME, organism-based; design: dose 1 mg/kg, route intravenous; conditions: in vivo; in short: as §2
Liver microsome [23] = assay: Drug metabolism in rat liver microsomes assessed as generation of reactive metabolites at 10 uM after 30 mins by glutathione-trapping assay; type: ADME; conditions: 0.5 h
In short: (§4)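 Rat and human liver microsomes were incubated with compound, and a glutathione-trapping assay was used to detect reactive metabolites.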

[24] = Clearance in cynomolgus monkey at 1 mg/kg, iv by LC/MS/MS analysis; type: ADME, organism-based, Macaca fascicularis; design: dose 1 mg/kg, route intravenous; conditions: in vivo; in short: as §2
Hepatitis C virus [25] = assay: Antiviral activity against Hepatitis C virus genotype 1b infected in human HuH7 cells after 48 hrs by luciferase reporter gene assay; type: functional, organism-based, Hepacivirus hominis; conditions: Huh-7, 48 h
Hepatitis C virus [26] = assay: Antiviral activity against Hepatitis C virus genotype 1b expressing NS4B H94N mutant infected in human HuH7 cells after 48 hrs by luciferase reporter gene assay; type: functional, organism-based, Hepacivirus hominis; conditions: Huh-7, 48 h
[27] = Lipophilicity, log D of the compound by chromatographic analysis; type: physicochemical
In short: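 Lipophilicity was measured chromatographically and reported as ChromLogD; ≥6 replicates.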

Hepatitis C virus [28] = assay: Antiviral activity against Hepatitis C virus genotype 1b expressing NS4B V105M mutant infected in human HuH7 cells after 48 hrs by luciferase reporter gene assay; type: functional, organism-based, Hepacivirus hominis; conditions: Huh-7, 48 h
[29] = AUC (0 to infinity) in beagle dog at 5 mg/kg, po by LC/MS/MS analysis; type: ADME, organism-based, Canis lupus familiaris; design: time infinity, dose 5 mg/kg, route oral; conditions: plasma; in short: as §1
Liver microsome [30] = assay: Drug metabolism in human liver microsomes assessed as generation of reactive metabolites at 10 uM after 30 mins by glutathione-trapping assay; type: ADME; conditions: 0.5 h; in short: as §4
[31] = Plasma protein binding in beagle dog at 5 uM after 4 hrs by rapid equilibrium dialysis method; type: ADME, cell-free, Canis lupus familiaris; conditions: read-out: PPB (converted)
[32] = Half life in CD-1 mouse at 1 mg/kg, iv by LC/MS/MS analysis; type: ADME, organism-based; design: dose 1 mg/kg, route intravenous; conditions: in vivo; in short: as §2
[33] = Volume of distribution at steady state in CD-1 mouse at 1 mg/kg, iv by LC/MS/MS analysis; type: ADME, organism-based; design: dose 1 mg/kg, route intravenous; conditions: in vivo, read-out: Vdss; in short: as §2
[34] = Oral bioavailability in CD-1 mouse at 5 mg/kg by LC/MS/MS analysis; type: ADME, organism-based; conditions: in vivo; in short: as §1
Hepatitis C virus [35] = assay: Antiviral activity against wild-type Hepatitis C virus genotype 1a infected in PXB mouse assessed as log reduction in viral mRNA titer at 100 mg/kg, po bid every 12 hrs for 7 days relative to control; type: functional, Hepacivirus hominis, subtype 1a
In short: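 PXB mice were infected with HCV genotype 1a wild-type virus and treated 5−8 weeks later (n = 4/group). Oral dosing b.i.d. for 7 days: prodrug at 10 or 30 mg/kg, or positive control at 100 mg/kg. Serum HCV RNA titers (viral load) were followed over the course of dosing.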

Hepatocyte [36] = assay: Drug metabolism in rat hepatocytes assessed as oxidation of the terminal bicyclohexane substituent at 10 uM by LC/MS/MS analysis; type: ADME, cell-based
Hepatocyte [37] = assay: Drug metabolism in human hepatocytes assessed as oxidation of the terminal bicyclohexane substituent at 10 uM by LC/MS/MS analysis; type: ADME, cell-based

Sequence of Cytochrome P450 2D6 (P10635 whole entry): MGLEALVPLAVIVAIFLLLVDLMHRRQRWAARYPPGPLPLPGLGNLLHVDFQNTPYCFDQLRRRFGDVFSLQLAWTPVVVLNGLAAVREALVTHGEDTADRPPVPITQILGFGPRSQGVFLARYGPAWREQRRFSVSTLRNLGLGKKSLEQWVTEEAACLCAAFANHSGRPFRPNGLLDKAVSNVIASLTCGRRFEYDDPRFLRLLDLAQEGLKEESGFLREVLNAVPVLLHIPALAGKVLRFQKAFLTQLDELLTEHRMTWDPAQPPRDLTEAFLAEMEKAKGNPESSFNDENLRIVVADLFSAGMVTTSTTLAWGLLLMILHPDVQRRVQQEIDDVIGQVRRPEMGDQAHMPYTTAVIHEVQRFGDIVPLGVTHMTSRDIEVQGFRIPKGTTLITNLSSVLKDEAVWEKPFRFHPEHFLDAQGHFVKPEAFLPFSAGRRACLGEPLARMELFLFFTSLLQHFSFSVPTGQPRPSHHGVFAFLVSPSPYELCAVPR
Sequence of Cytochrome P450 2C19 (P33261 whole entry): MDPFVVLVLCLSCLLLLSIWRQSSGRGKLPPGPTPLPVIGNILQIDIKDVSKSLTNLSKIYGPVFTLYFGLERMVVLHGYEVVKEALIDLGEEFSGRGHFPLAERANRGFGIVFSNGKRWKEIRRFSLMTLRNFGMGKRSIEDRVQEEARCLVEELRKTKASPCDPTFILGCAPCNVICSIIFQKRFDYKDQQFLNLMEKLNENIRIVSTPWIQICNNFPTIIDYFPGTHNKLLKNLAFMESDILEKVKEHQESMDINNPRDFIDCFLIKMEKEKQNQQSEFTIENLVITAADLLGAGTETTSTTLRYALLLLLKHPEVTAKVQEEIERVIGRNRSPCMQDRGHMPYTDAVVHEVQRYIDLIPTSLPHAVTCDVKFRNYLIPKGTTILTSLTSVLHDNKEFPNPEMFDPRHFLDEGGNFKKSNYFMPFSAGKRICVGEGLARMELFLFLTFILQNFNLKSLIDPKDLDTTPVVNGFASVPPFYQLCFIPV
Sequence of Cytochrome P450 3A4 (P08684 whole entry): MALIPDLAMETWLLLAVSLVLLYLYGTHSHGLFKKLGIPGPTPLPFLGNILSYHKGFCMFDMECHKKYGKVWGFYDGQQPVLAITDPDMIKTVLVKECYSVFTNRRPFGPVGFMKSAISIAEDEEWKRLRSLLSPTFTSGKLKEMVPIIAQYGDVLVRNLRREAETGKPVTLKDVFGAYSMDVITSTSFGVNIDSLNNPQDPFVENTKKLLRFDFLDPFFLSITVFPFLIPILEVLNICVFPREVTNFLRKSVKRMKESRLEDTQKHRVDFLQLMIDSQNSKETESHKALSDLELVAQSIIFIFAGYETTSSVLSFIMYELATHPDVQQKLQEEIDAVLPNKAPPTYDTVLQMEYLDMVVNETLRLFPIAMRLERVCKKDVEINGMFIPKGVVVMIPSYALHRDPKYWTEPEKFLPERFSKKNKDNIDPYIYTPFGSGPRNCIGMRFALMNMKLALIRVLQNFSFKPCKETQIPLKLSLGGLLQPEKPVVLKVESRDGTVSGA
Sequence of Cytochrome P450 2C9 (P11712 whole entry): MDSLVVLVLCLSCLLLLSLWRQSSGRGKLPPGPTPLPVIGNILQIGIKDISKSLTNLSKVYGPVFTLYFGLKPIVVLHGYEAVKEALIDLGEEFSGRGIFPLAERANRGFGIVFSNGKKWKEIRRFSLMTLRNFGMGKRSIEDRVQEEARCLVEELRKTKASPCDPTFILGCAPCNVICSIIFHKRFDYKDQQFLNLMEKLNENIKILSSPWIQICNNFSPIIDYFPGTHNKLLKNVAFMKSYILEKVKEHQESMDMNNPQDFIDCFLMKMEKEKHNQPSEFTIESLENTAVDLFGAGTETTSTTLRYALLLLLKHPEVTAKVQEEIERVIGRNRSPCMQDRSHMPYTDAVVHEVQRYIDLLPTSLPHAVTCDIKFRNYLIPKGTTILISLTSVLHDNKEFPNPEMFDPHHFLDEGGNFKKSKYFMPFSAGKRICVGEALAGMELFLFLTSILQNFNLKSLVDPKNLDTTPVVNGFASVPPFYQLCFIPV

O=C(c1nn2c(C(F)(F)F)cc(C3CC3)cc2c1Cl)N1CCN([C@H]2C[C@@H]3C[C@@H]3[C@@H]2O)C(=O)C1
AUC(0-inf) [1]: 25000 ng·h/mL
bioavailability [2]: > 100%
Vd [3]: 0.7 L/kg
solubility [4]: 310 µg/mL (≈ 642 µM)
IC50 (Cytochrome P450 2C9): > 20000 nM
half-life [5]: 2 h
IC50 (Cytochrome P450 2C19): > 20000 nM
EC50 (Hepatitis C virus [6]): 0.6 nM
AUC(0-inf) [7]: 1000 ng·h/mL
bioavailability [8]: 97%
clearance [9]: 25 mL/min/kg
clearance [10]: 19 mL/min/kg
half-life [11]: 4 h
IC50 (Cytochrome P450 3A4): > 20000 nM
IC50 (Cytochrome P450 1A2): > 20000 nM
fraction unbound at 4 h, 5 µM [12]: 0.04
fraction unbound at 4 h, 5 µM [13]: 0.09
Vd [14]: 0.7 L/kg
IC50 (Cytochrome P450 2D6): > 20000 nM
clearance [15]: 6 mL/min/kg
AUC(0-inf) [16]: 3100 ng·h/mL
fraction unbound at 4 h, 5 µM [17]: 0.06
Vd [18]: 2 L/kg
bioavailability [19]: 92%
IC50 [20]: 8 nM
fraction unbound at 4 h, 5 µM [21]: 0.03
half-life [22]: 2 h
Stability (Liver microsome [23]): Stable
clearance [24]: 3 mL/min/kg
EC50 (Hepatitis C virus [25]): 0.3 nM
EC50 (Hepatitis C virus [26]): 5 nM
chromatographic logD [27]: 4.6
EC50 (Hepatitis C virus [28]): 38 nM
AUC(0-inf) [29]: 25000 ng·h/mL
Stability (Liver microsome [30]): Stable
fraction unbound at 4 h, 5 µM [31]: 0.07
half-life [32]: 0.4 h
Vd [33]: 0.6 L/kg
bioavailability [34]: 12%

CNC(=O)c1c(-c2ccc(F)cc2)oc2cc(N(CCO)S(C)(=O)=O)c(C3CC3)cc12 [NESBUVIR]
FC (Hepatitis C virus [35]): 2.2

O=C(c1nn2c(C(F)(F)F)cc(C3CC3)cc2c1Cl)N1CCN([C@@H]2C[C@H]3C[C@H]3C2)C(=O)C1
EC50 (Hepatitis C virus [6]): 0.1 nM
clearance [9]: 70 mL/min/kg
Stability (Hepatocyte [36]): Unstable
IC50 [20]: 4 nM
EC50 (Hepatitis C virus [25]): 0.06 nM
EC50 (Hepatitis C virus [26]): 0.7 nM
chromatographic logD [27]: 6.4
Stability (Hepatocyte [37]): Unstable
EC50 (Hepatitis C virus [28]): 2 nM
